Measured values as given in ChEMBL document CHEMBL4706607, “Anti-tubercular profile of new selenium-menadione conjugates against Mycobacterium tuberculosis H37Rv (ATCC 27294) strain and multidrug-resistant clinical isolates” (Eur J Med Chem, 2021).
In brackets after ≈: the same amount, converted by molar mass.

Legend:
[1] = test system: Mycobacterium tuberculosis; assay: Antimycobacterial activity against Mycobacterium tuberculosis H37Rv ATCC 27294 assessed as reduction in bacterial growth by resazurin reduction microplate assay; assay type: functional
In short: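 REMA in Middlebrook 7H9 broth with 10% ADC. Compounds dissolved at 1 mg/mL in DMSO and diluted to 50 μg/mL in broth containing 5% DMSO. Ten-point two-fold dilutions gave 25.0 to 0.05 μg/mL. Growth and sterility controls on each plate. MIC was the lowest concentration preventing the blue-to-pink change.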

[2] = Cytotoxicity against African green monkey Vero cells assessed as reduction in cell viability incubated for 24 hrs by MTT assay; assay type: cell-based; settings: chlorocebus sabaeus
In short: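 Vero cells kept in DMEM with 4.5 mg/mL glucose and 10% inactivated FBS at 37 °C, 5% CO2. Seeded at 30,000 cells/well and grown 24 h, then exposed to 5, 10, 25 and 50 μM for 24 h. Control was medium with 1% DMSO. MTT 0.5 mg/mL in HBSS for 3 h; formazan dissolved in DMSO and read at 570–690 nm. CC50 taken from survival relative to untreated cells.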

[3] = Selectivity index, ratio of CC50 for African green monkey Vero cells to MIC for Mycobacterium tuberculosis H37Rv ATCC 27294; assay type: toxicity; settings: read-out: Selectivity Index
[4] = Selectivity index, ratio of CC50 for African green monkey Vero cells to MIC for Mycobacterium tuberculosis CDCT-16; assay type: toxicity; settings: read-out: Selectivity Index
[5] = Selectivity index, ratio of CC50 for African green monkey Vero cells to MIC for Mycobacterium tuberculosis CDCT-27; assay type: toxicity; settings: read-out: Selectivity Index

SMILES | MIC [1] | CC50 at 24 h [2] | selectivity ratio [3] | selectivity ratio [4] | selectivity ratio [5]
CC1=C(C[Se]C(=O)c2ccc(C)cc2)C(=O)c2ccccc2C1=O | > 10 µM |  |  |  | 
COc1ccc(C(=O)[Se]CC2=C(C)C(=O)c3ccccc3C2=O)cc1 | > 10 µM |  |  |  | 
CCCCC(=O)[Se]CC1=C(C)C(=O)c2ccccc2C1=O | > 10 µM |  |  |  | 
CCCC(C)C(=O)[Se]CC1=C(C)C(=O)c2ccccc2C1=O (centres undefined) | > 10 µM |  |  |  | 
NNC(=O)c1ccncc1 [ISONIAZID] | 2.2 µM (≈ 0.302 µg/mL) | > 50 µM | > 22.7 |  | 
CC1=C(C[Se]C(=O)c2ccccc2)C(=O)c2ccccc2C1=O | 2.1 µM (≈ 0.775 µg/mL) | > 50 µM | > 23.8 | > 62.5 | > 62.5
CC1=C(C[Se]C(=O)c2ccc(Cl)cc2)C(=O)c2ccccc2C1=O | > 10 µM |  |  |  | 
CC1=C(C[Se]C(=O)c2ccc(F)cc2)C(=O)c2ccccc2C1=O | 8 µM (≈ 3.1 µg/mL) | > 50 µM | > 6.2 | > 62.5 | > 16.1
CCc1ccc(C(=O)[Se]CC2=C(C)C(=O)c3ccccc3C2=O)cc1 | > 10 µM |  |  |  | 
CC1=C(C[Se]C(=O)c2ccccc2C)C(=O)c2ccccc2C1=O | 8.1 µM (≈ 3.1 µg/mL) | 7.7 µM | 0.9 | 2.5 | 2.5
